Columns and labels:
[1] = test system: HIV-1 LTR; experiment: HIV-1 LTR-CAT assay in HCT116 WT cells; format: cell-based; conditions: Flavopiridol, CR8#13, F07#13 100nM, 9AA 1000nM, 48hrs
Outline: (§1)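 HIV-1 LTR-CAT plasmid was transfected into HCT116 cells with or without pc-Tat. Six hours later, cells were treated with DMSO or test compound and incubated 48hrs at 37°C in complete DMEM. Dicer-/- extract was used at one tenth the amount of WT extract.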

[2] = test system: HIV-1 LTR; experiment: HIV-1 LTR-CAT assay in HCT116 Dicer-/- cells; format: cell-based; conditions: HCT116 Dicer-/- compared with HCT116 WT; 100nM; 48hrs
Outline: as §1

[3] = test system: HIV-1 (pNL4.3); experiment: Reverse transcriptase assay, pNL4.3 electroporated U937 cells; format: cell-based; conditions: Flavopiridol 200nM, 48 hours post drug treatment
[4] = test system: HIV-1 LTR; experiment: ChIP assay on the HIV-1 LTR in TZM-bl cells; format: cell-based; conditions: TSA for 7 days
Outline: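 TZM-bl cells carry an integrated HIV-1 LTR and were grown in DMEM with 10% FBS, 2mM L-glutamine and antibiotics. Cells were treated 7 days with sub-lethal TSA, then switched to complete medium and transfected with TAR-WT or control TAR-D RNA. ChIP was done on day 8 with HDAC-1 and Ago2 antibodies. Precipitated DNA was amplified with 0.1uM HIV-1 LTR primers.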

[5] = test system: HIV-1 LTR; experiment: Luciferase assay in TSA treated TZM-bl cells; format: cell-based; conditions: TSA treatment
Outline: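 TZM-bl cells, which carry a stably integrated HIV-1 LTR-luciferase reporter, were treated with TSA for 7 days and then with test compound. Firefly luciferase activity was measured with the BrightGlo Luciferase Assay.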

[6] = test system: infected ACH2, J1.1, OM10.1, U1 and uninfected CEM, Jurkat T-cells, and U937 cells; experiment: MTT assay on infected and uninfected cells; format: cell-based; conditions: 50nM and 10μM
Outline: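 Cell viability was measured by MTT assay at 50nM and at a high drug level. Uninfected CEM, Jurkat and U937 cells were grown in RPMI 1640 with FBS, L-glutamine and penicillin/streptomycin at 37°C, 5% CO2.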

[7] = cited from earlier work
[8] = test system: HIV-1 in T-cells; conditions: ref Agbottah et al, 2005; cited from earlier work
[9] = test system: HIV-1 in monocytes; conditions: ref Agbottah et al, 2005; cited from earlier work

## CN1CC[C@H](c2c(O)cc(O)c3c(=O)cc(-c4ccccc4Cl)oc23)[C@H](O)C1 [Flavopiridol]
[1]
  Inhibition of Tat-mediated HIV-1 LTR transcription (CAT assay): inhibited viral transcription significantly better in cells that contained Dicer
[2]
  Inhibition of Tat-mediated HIV-1 LTR transcription (CAT assay): less potent
[3]
  RT levels in supernatant: able to decrease RT levels in both cell lines

## CC(/C=C/C(=O)NO)=C\[C@@H](C)C(=O)c1ccc(N(C)C)cc1 [TSA, Trichostatin-A]
[4]
  Association of HDAC-1 and Ago2 with the HIV-1 LTR (ChIP): association was lost
[5]
  Luciferase activity of integrated HIV-1-Luc: increased Luciferase activity

## CC[C@H](CO)Nc1nc(NCc2ccc(-c3ccccn3)cc2)c2ncn(C(C)C)c2n1 [CR8]
[6]
  Cell killing of uninfected cells (MTT assay): some cell killing of uninfected cells
[7]
  Potency relative to Cyc202: roughly 25 times

## CC[C@H](CO)Nc1nc(NCc2ccccc2)c2ncn(C(C)C)c2n1 [Cyc202, R-roscovitine]
[8]
  Inhibition of HIV-1 in T-cells: effective inhibitor
[9]
  Inhibition of HIV-1 in monocytes: not in monocytes

## Nc1c2ccccc2nc2ccccc12 [9AA, 9-Aminoacridine]
[1]
  Inhibition of Tat-mediated HIV-1 LTR transcription (CAT assay): moderate effects

Source: publication PMC2902143 (Journal of RNAi and Gene Silencing : An International …, 2010)
